# Results taken from ChEMBL document CHEMBL4715768, “Conjugation of N-acylhydrazone and 1,2,4-oxadiazole leads to the identification of active antimalarial agents” (Bioorg Med Chem, 2016).
# Calls of active or inactive are those of the source. No cut-off for these calls is given here.
# Assays:
# Plasmodium falciparum [1] = assay: (§1) Antimalarial activity against chloroquine-resistant blood stage Plasmodium falciparum W2 infected in human erythrocytes assessed as parasite growth inhibition at 10 ug/ml incubated for 24 hrs followed by [3H]-hypoxanthine addition and further incubated for 24 hrs followed by cooling and measured after 24 hrs by beta radiation counter analysis relative to control; type: functional; conditions: W2, Erythrocyte, time 72 hrs
# Method in brief: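 P. falciparum W2 grown in human O+ erythrocytes in RPMI 1640 with 10% human plasma, at 1% parasitemia and 2.5% hematocrit. Compounds diluted with 4% DMSO and medium, tested in triplicate. [3H]-hypoxanthine incorporation read; inhibition calculated against untreated parasites.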
# [2] = Cytotoxicity against human HepG2 cells assessed as reduction in cell growth measured after 72 hrs by alamar blue assay; type: cell-based
# Method in brief: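 HepG2 cells in phenol red-free RPMI-1640 with 10% FBS were seeded at 10⁴ cells/well. After 24 h they were exposed to five concentrations in triplicate for 72 h at 37 °C, 5% CO₂. AlamarBlue (20%) was added for 24 h, and absorbance was read at 570/600 nm. CC50 came from non-linear regression, two independent experiments. Gentian violet served as the cytotoxic control.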
# Plasmodium berghei [3] = assay: Antimalarial activity against Plasmodium berghei NK65 infected in Swiss mouse assessed as decrease in parasitemia at 25 to 50 mg/kg, ip qd administered via gavage for 4 consecutive days and measured up to 8 days by optical microscopy analysis; type: functional, organism-based; conditions: dose 25-50 mg/kg, time day <=8
# Method in brief: (§2)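 Adult Swiss mice (4-6 weeks, n=5/group) inoculated i.p. with 10⁶ P. berghei NK65-infected red cells. Dosing began 1 h post-infection, once daily for 4 consecutive days by oral gavage or i.p. Vehicle was DMSO 20% in saline. Tail blood smears were taken on days 4–8, methanol-fixed, panoptic-stained and read by light microscopy. Inhibition = [(C−T)/C]×100 versus vehicle controls. Means ± SEM.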
# [4] = Hemolytic activity in human erythrocytes measured after 1 hr by microtiter plate method; type: ADME, cell-based, Erythrocyte; conditions: read-out: CC50
# Method in brief: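 Fresh human O⁺ erythrocytes were washed three times in PBS and used at 1% hematocrit. Compounds dissolved in PBS were added in triplicate and incubated 1 h; saponin 1% v/v served as the full-lysis control. After centrifugation, haemoglobin released into the supernatant was read at 540 nm and hemolysis CC50 derived.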
# Plasmodium berghei [5] = assay: Antimalarial activity against Plasmodium berghei NK65 infected in Swiss mouse assessed as effect on mouse survival at 25 to 50 mg/kg, ip qd administered via gavage for 4 consecutive days and […] by optical microscopy analysis; type: functional, organism-based; conditions: dose 25-50 mg/kg
# Method in brief: (§3)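 Swiss mice (n=5/group) infected i.p. with 10⁶ P. berghei NK65 red cells, then treated 1 h later, once daily for 4 days, orally by gavage or i.p. Vehicle was DMSO in saline. Survival was followed to 30 days post-infection and compared with vehicle by Mantel-Cox test. One experiment of two replicates.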
# Hemozoin [6] = assay: Inhibition of beta-hematin formation measured after 24 hrs by spectrophotometry analysis
# Method in brief: (§4)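 Haemin (0.5 mg/mL in 0.2 M NaOH) was mixed with 3 M sodium acetate, 17.4 M acetic acid and compound, tested at up to 2.5 mM. Incubation was 24 h at 37 °C. Pellets were washed with DMSO twice and water, dissolved in 0.1 M NaOH, and read at 405 nm. Inhibition was taken against a no-compound control, at least twice in triplicate. Chloroquine was the positive control. CQ index = IC50 CQ / IC50 compound.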
# Plasmodium falciparum [7] = assay: as §1, with “inhibition” for “inhibition at 10 ug/ml”, “analysis” for “analysis relative to control”; type: functional, organism-based; conditions: W2, Erythrocyte
# Method in brief: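 W2 P. falciparum cultured in O+ human erythrocytes in RPMI 1640 plus 10% human plasma, at 1% parasitemia and 2.5% hematocrit. At least five compound concentrations, each in triplicate. Growth measured as [3H]-hypoxanthine uptake relative to untreated parasites. IC50 derived from two independent experiments.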
# [8] = Selectivity index, ratio of CC50 for human HepG2 cells assessed as cell growth inhibition measured after 72 hrs by alamar blue assay to IC50 for chloroquine-resistant blood stage Plasmodium falciparum W2 infected in human erythrocytes assessed as parasite growth inhibition incubated for 24 hrs followed by [3H]-hypoxanthine addition and further incubated for 24 hrs followed by cooling and measured after 24 hrs by beta radiation counter analysis; type: toxicity, cell-based; conditions: read-out: Ratio CC50/IC50
# Plasmodium berghei [9] = assay: Antimalarial activity against Plasmodium berghei NK65 infected in Swiss mouse assessed as decrease in parasitemia at 50 mg/kg, po qd administered via gavage for 4 consecutive days and measured up to 8 days by optical microscopy analysis; type: functional, organism-based; conditions: time day <=8; method in brief: as §2
# Plasmodium berghei [10] = assay: Antimalarial activity against Plasmodium berghei NK65 infected in Swiss mouse assessed as increase in mouse survival at 50 mg/kg, po qd administered via gavage for 4 consecutive days and […] relative to control; type: functional
# Method in brief: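 Swiss mice, 4–6 weeks, n=5 per group, infected i.p. with 10⁶ P. berghei NK65-infected red cells. Treated once daily for 4 consecutive days starting 1 h post-infection, dosed by oral gavage in 20% DMSO. Vehicle controls received DMSO in saline. Survival followed up to 30 days; Mantel-Cox test. One experiment of two replicates.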
# Hemozoin [11] = assay: Potency index, ratio of chloroquine IC50 to test compound IC50 for inhibition of beta-hematin formation measured after 24 hrs by spectrophotometry analysis; method in brief: as §4
# Plasmodium berghei [12] = assay: Antimalarial activity against Plasmodium berghei NK65 infected in Swiss mouse assessed as increase in mouse survival at 100 mg/kg, po qd administered via gavage for 4 consecutive days and […] relative to control; type: functional, organism-based; method in brief: as §3
# Plasmodium berghei [13] = assay: Antimalarial activity against Plasmodium berghei NK65 infected in Swiss mouse assessed as decrease in parasitemia at 100 mg/kg, ip qd administered via gavage for 4 consecutive days and measured up to 8 days by optical microscopy analysis; type: functional, organism-based; conditions: time day <=8; method in brief: as §2
# Plasmodium berghei [14] = assay: Antimalarial activity against Plasmodium berghei NK65 infected in Swiss mouse assessed as decrease in parasitemia at 100 mg/kg, po qd administered via gavage for 4 consecutive days and measured up to 8 days by optical microscopy analysis; type: functional, organism-based; conditions: time day <=8; method in brief: as §2
compound,measurement,setting,value
COc1cc(/C=N/NC(=O)c2nc(-c3ccc(F)cc3)no2)ccc1O,inhibition at 10 µg/mL,Plasmodium falciparum [1],24.7%
O=C(N/N=C/c1ccc2c(c1)OCO2)c1nc(-c2ccccc2)no1,inhibition at 10 µg/mL,Plasmodium falciparum [1],27.5%
Cc1ccc(-c2noc(C(=O)N/N=C/C=C/c3ccccc3)n2)cc1,inhibition at 10 µg/mL,Plasmodium falciparum [1],52.7%
COc1cc(/C=N/NC(=O)c2nc(-c3ccc([N+](=O)[O-])cc3)no2)ccc1O,CC50 at 72 h,[2],14.8 µM
same,Activity,Plasmodium berghei [3],Active
same,HC50 at 1 h,[4],> 100 µg/mL
same,inhibition at 10 µg/mL,Plasmodium falciparum [1],68.7%
same,Activity,Plasmodium berghei [5],inactive
same,IC50,Hemozoin [6],> 2000 µM
same,IC50,Plasmodium falciparum [7],0.2 µM
same,selectivity ratio at 72 h,[8],74
O=C(N/N=C/c1ccc2c(c1)OCO2)c1nc(-c2ccc(F)cc2)no1,inhibition at 10 µg/mL,Plasmodium falciparum [1],31.6%
"O[C@@H](c1cc(C(F)(F)F)nc2c(C(F)(F)F)cccc12)[C@H]1CCCCN1 [(S,R)-MEFLOQUINE]",CC50 at 72 h,[2],11.8 µM
same,inhibition at 10 µg/mL,Plasmodium falciparum [1],100%
same,IC50,Plasmodium falciparum [7],0.04 µM
same,selectivity ratio at 72 h,[8],295
COc1ccc(-c2noc(C(=O)N/N=C/c3ccc(O)c(OC)c3)n2)cc1,inhibition at 10 µg/mL,Plasmodium falciparum [1],42.2%
COc1cc(/C=N/NC(=O)c2nc(-c3ccc(Cl)cc3)no2)ccc1O,inhibition at 10 µg/mL,Plasmodium falciparum [1],37%
COc1ccc(-c2noc(C(=O)N/N=C/c3ccc4c(c3)OCO4)n2)cc1,inhibition at 10 µg/mL,Plasmodium falciparum [1],27.5%
CCN(CC)CCCC(C)Nc1ccnc2cc(Cl)ccc12 (stereo unspecified) [CHLOROQUINE],Activity,Plasmodium berghei [9],Active
same,Activity,Plasmodium berghei [10],100%
same,HC50 at 1 h,[4],> 100 µg/mL
same,IC50,Hemozoin [6],800 µM
COc1cc(/C=N/NC(=O)c2nc(-c3ccc(C)cc3)no2)ccc1O,Ratio IC50,Hemozoin [11],1.3
same,CC50 at 72 h,[2],46.6 µM
same,HC50 at 1 h,[4],> 100 µg/mL
same,inhibition at 10 µg/mL,Plasmodium falciparum [1],61.1%
same,Activity,Plasmodium berghei [12],inactive
same,IC50,Hemozoin [6],600 µM
same,Activity,Plasmodium berghei [13],inactive
same,IC50,Plasmodium falciparum [7],0.12 µM
same,selectivity ratio at 72 h,[8],388
same,Activity,Plasmodium berghei [14],inactive
O=C(N/N=C/C=C/c1ccccc1)c1nc(-c2ccc(O)cc2)no1,inhibition at 10 µg/mL,Plasmodium falciparum [1],39.1%
O=C(N/N=C/C=C/c1ccccc1)c1nc(-c2ccc(Br)cc2)no1,inhibition at 10 µg/mL,Plasmodium falciparum [1],58.8%
Cc1ccc(-c2noc(C(=O)N/N=C/c3ccc4c(c3)OCO4)n2)cc1,inhibition at 10 µg/mL,Plasmodium falciparum [1],21.9%
O=C(N/N=C/C=C/c1ccccc1)c1nc(-c2ccc([N+](=O)[O-])cc2)no1,inhibition at 10 µg/mL,Plasmodium falciparum [1],25.7%
O=C(N/N=C/C=C/c1ccccc1)c1nc(-c2ccc(F)cc2)no1,inhibition at 10 µg/mL,Plasmodium falciparum [1],34.3%
O=C(N/N=C/C=C/c1ccccc1)c1nc(-c2ccccc2)no1,inhibition at 10 µg/mL,Plasmodium falciparum [1],51%
COc1ccc(-c2noc(C(=O)N/N=C/C=C/c3ccccc3)n2)cc1,inhibition at 10 µg/mL,Plasmodium falciparum [1],26.1%
O=C(N/N=C/c1ccc2c(c1)OCO2)c1nc(-c2ccc(Br)cc2)no1,inhibition at 10 µg/mL,Plasmodium falciparum [1],45.3%
O=C(N/N=C/c1ccc2c(c1)OCO2)c1nc(-c2ccc(Cl)cc2)no1,inhibition at 10 µg/mL,Plasmodium falciparum [1],53%
O=C(N/N=C/C=C/c1ccccc1)c1nc(-c2ccc(Cl)cc2)no1,inhibition at 10 µg/mL,Plasmodium falciparum [1],28.8%
COc1cc(/C=N/NC(=O)c2nc(-c3ccccc3)no2)ccc1O,inhibition at 10 µg/mL,Plasmodium falciparum [1],55.4%
O=C(N/N=C/c1ccc2c(c1)OCO2)c1nc(-c2ccc(O)cc2)no1,Ratio IC50,Hemozoin [11],1
same,CC50 at 72 h,[2],> 200 µM
same,HC50 at 1 h,[4],> 100 µg/mL
same,inhibition at 10 µg/mL,Plasmodium falciparum [1],71.9%
same,IC50,Hemozoin [6],800 µM
same,IC50,Plasmodium falciparum [7],1.5 µM
COc1cc(/C=N/NC(=O)c2nc(-c3ccc(Br)cc3)no2)ccc1O,Ratio IC50,Hemozoin [11],0.8
same,CC50 at 72 h,[2],16.9 µM
same,HC50 at 1 h,[4],33 µg/mL
same,inhibition at 10 µg/mL,Plasmodium falciparum [1],71.1%
same,Activity,Plasmodium berghei [12],inactive
same,IC50,Hemozoin [6],900 µM
same,Activity,Plasmodium berghei [13],inactive
same,IC50,Plasmodium falciparum [7],0.07 µM
same,selectivity ratio at 72 h,[8],241
same,Activity,Plasmodium berghei [14],inactive
COc1cc(/C=N/NC(=O)c2nc(-c3ccc(O)cc3)no2)ccc1O,CC50 at 72 h,[2],> 200 µM
same,HC50 at 1 h,[4],> 100 µg/mL
same,inhibition at 10 µg/mL,Plasmodium falciparum [1],58.8%
same,IC50,Hemozoin [6],> 2000 µM
same,IC50,Plasmodium falciparum [7],1.9 µM
O=C(N/N=C/c1ccc2c(c1)OCO2)c1nc(-c2ccc([N+](=O)[O-])cc2)no1,inhibition at 10 µg/mL,Plasmodium falciparum [1],33.9%
